# Bioassay records from PubChem.
# Most compounds without a hit are left out; they make up all but 2.6% or so of the library.
# RanGTP-Impb inh – inhibitors of RanGTP-importin-beta interaction, primary screen, biochemical, FRET, CFP-Ran, YFP-importin-beta, homogeneous. inhibition, % (test concentration not listed). cell-free CFP-Ran/YFP-importin-beta FRET ratio. hit rate 1.1% among 300,000;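 active means more than half of the replicate wells show a fall in the fluorescence ratio signal beyond about 16%, limit read from the data, passing the limit was not always enough; inconclusive means exactly half of the replicate wells pass the set limit; inactive means fewer than half of replicates pass the limit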;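 further: 0% = DMSO wells and 100% = Ran loaded with GDP instead of GTP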
# IMP-1 inh – inhibitors of Pseudomonas aeruginosa IMP-1 metallo-beta-lactamase | purified IMP-1, nitrocefin hydrolysis, epi-absorbance fluorescence | inhibition, % at 5.6 µM | hit rate 0.45% among 290,000 | AID 1556;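 active means inhibition above the mean plus 3 SD of all compounds in the same screening run, cut at about 4.5% in these data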;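 further: 0% = IMP-1 with DMSO and 100% = DMSO wells lacking enzyme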
#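 Test system: recombinant IMP-1 enzyme, purified / Medium: HEPES buffer pH 7.1 with ZnSO4 and Brij 35 / Doses: single dose, 5.6 µM / Times: 25 °C, 15 min preincubation, 25 min reaction / Detection: Epi-absorbance via hydrolysed-nitrocefin quenching of white-plate fluorescence, 480/530 nm, EDTA stop / Evaluation: percent inhibition from optical density relative to buffer-blank wells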
# Runt-CBFb FRET – inhibitors of human RUNX1 Runt domain binding to CBFb; AID 1496; Cerulean-Runt/Venus-CBFb FRET ratio 530/480, 1 h; inhibition, % at 20 µM; Q01196+Q13951; hit rate 0.46% among 220,000;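 active means inhibition over about 50% at 20 µM in the single-dose screen, limit read from the data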;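 further: 0% = DMSO wells and 100% = excess unlabeled CBFb competitor control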
# Target sequence (Q01196 whole entry, looked up, the tested form may be a part): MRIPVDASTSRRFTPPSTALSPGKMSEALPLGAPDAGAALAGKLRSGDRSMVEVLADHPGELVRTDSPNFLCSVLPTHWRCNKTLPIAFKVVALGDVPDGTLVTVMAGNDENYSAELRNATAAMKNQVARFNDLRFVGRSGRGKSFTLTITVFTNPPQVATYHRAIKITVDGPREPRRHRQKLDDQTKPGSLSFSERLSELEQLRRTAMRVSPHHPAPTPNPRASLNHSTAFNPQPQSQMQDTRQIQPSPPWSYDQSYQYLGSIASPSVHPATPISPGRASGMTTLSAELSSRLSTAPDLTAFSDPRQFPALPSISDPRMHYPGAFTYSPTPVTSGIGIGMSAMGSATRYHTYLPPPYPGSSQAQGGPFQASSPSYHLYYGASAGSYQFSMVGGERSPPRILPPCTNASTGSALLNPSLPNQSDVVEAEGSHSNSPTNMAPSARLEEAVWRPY
# Target sequence (Q13951 whole entry, looked up, the tested form may be a part): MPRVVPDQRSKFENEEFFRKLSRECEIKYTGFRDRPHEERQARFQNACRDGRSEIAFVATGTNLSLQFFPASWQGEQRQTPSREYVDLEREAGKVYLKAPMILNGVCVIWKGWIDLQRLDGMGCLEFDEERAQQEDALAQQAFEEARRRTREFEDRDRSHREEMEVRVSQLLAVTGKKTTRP
#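 test system = Cerulean-tagged RUNX1 Runt domain (FRET donor) fusion protein | reagent = Venus-CBFb binding partner, 100 nM | incubation = protein complex preformed 1 h, compound exposure 1 h, room temperature, dark | detection = FRET fluorescence | read-out basis = loss of energy transfer signal | controls = 5 µM unlabeled CBFb as full-inhibition high control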
# Runt-SMMHC FRET – inhibitors of human RUNX1 Runt domain binding to CBFb-SMMHC. Q01196+Q13951. Cerulean-Runt/Venus-CBFb-SMMHC FRET ratio 530/480, 1 h. inhibition, % at 20 µM. hit rate 0.74% among 220,000. AID 1434;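 active means mean inhibition across duplicate retests at 20 µM reaching about 50%, limit read from the data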;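 further: 0% = DMSO wells and 100% = wells with excess untagged CBFb-SMMHC; inhibitors lower the FRET ratio by blocking Runt binding to CBFb-SMMHC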
# VIM-2 inhibitor – blocks Pseudomonas aeruginosa VIM-2 metallo-beta-lactamase; hit rate 0.89% among 290,000; inhibition, % at 5.6 µM; purified VIM-2, nitrocefin hydrolysis, epi-absorbance fluorescence;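 active means inhibition above the mean of all tested compounds plus 3 SD, cutoff set per screening run, cut at about 7.5% in these data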;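 further: red hydrolysis product quenches plate fluorescence so inhibitors raise well fluorescence; 0% = enzyme with DMSO and 100% = DMSO without enzyme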
# Active calls of the source: *; u = inconclusive; x = no result shown.
SMILES,RanGTP-Impb inh,IMP-1 inh,Runt-CBFb FRET,Runt-SMMHC FRET,VIM-2 inhibitor
Oc1ccc(CN2CCN(c3ccccc3)CC2)c2cccnc12,4.6,-1.7,-2.0,-3.9,-3.0
CC(C)(C)OC(=O)CN1C(=O)S/C(=C\c2ccc(-c3cccc(C(=O)O)c3)o2)C1=O,34.5*,-2.7,x,x,-1.9
Cc1ccc(OCCCC(=O)NC2CCCCC2)cc1,-2.7,-2.5,x,x,-2.2
Cc1ccc(S(=O)(=O)N2CCC(=O)N2)cc1,1.1,-0.2,-3.1,-2.2,8.6*
CCCn1nc(C(=O)Oc2ccc3c(C)cc(=O)oc3c2)c2ccccc2c1=O,6.5,-3.8,43.0,88.4*,0.8
Cc1cc(OCC(=O)Nc2ccc(CN3CCOCC3)cc2)c2c(C)cc(=O)oc2c1,12.4,1.2,x,x,3.7
CCN(CC(=O)NCCc1ccc(S(N)(=O)=O)cc1)Cc1ccccc1,4.2,-1.6,x,x,-2.0
O=C(Cc1cc2ccccc2o1)NCc1ccc(F)cc1,-0.4,-3.7,x,x,-2.2
CCOC(=O)c1sc(CS(=O)(=O)c2ccc(Cl)cc2)nc1C,8.1,-0.8,1.6,-11.1,-0.3
COc1ccc(OC)c(C2Nc3c(Cl)ccc(C(=O)O)c3C3C=CCC32)c1 (stereo not drawn),-0.4,10.8*,20.9,14.1,-1.1
Cc1ccc2nnnc(-c3ccccc3)c2c1,-2.3,-2.1,-0.6,0.1,-0.4
CSc1nnc(-c2cccc(NC(=S)NN)c2)o1,2.4,-3.9,5.3,1.4,9.7*
Cc1ccc(-c2noc(CNC(=O)COc3ccccc3C)n2)cc1,5.1,-0.5,x,x,1.5
N#Cc1c2c(c(-n3cnc4ccccc43)n3c1nc1ccccc13)CCC2,-1.4,-1.6,x,-69.2,-3.0
Cc1cccc(C(=O)NNC(=O)C2CC2)c1,-2.4,-2.0,x,x,8.7*
CCc1ccc(CN2CCC(N3CCC(C(=O)N4CCCC4)CC3)CC2)o1,2.0,-2.1,x,x,-2.3
CC(=O)N1N=C(c2ccccc2)CC1c1cccs1 (stereo not drawn),2.6,0.0,x,x,-0.8
O=c1c2cc(Cl)ccc2oc2nc3n(c(=O)c12)CCCS3,0.7,1.4,2.1,0.1,9.7*
O=C(NC12CC3CC(CC(C3)C1)C2)c1ccc([N+](=O)[O-])cc1,-4.6,-0.8,x,x,-0.5
Cc1cccn2c(=O)c3cc(C(=O)N4CCCCC4)sc3nc12,2.1,-2.2,x,x,12.1*
CC(c1ccccc1)C1CC(=O)N(c2cc(Cl)ccn2)C1=O (stereo not drawn),-1.6,14.7*,1.0,-0.9,-0.2
CCC1CC(C(=O)Nc2ccccc2)C(=O)O1 (stereo not drawn),1.5,x,x,x,x
COCCCn1c(=NC(C)=O)c(C#N)cc2c(=O)n3cccc(C)c3nc21,81.8*,-2.0,57.1*,81.7*,-0.3
Cc1ccn2c(=O)nc(SCC(=O)N3CCCC3)nc2c1,12.3,x,x,x,x
Cc1cc(Cl)c(S(=O)(=O)NC(C(=O)O)C(C)C)cc1OCC(=O)NC1CCCCC1 (stereo not drawn),1.1,-0.7,1.5,-1.0,0.0
SMILES,RanGTP-Impb inh,IMP-1 inh,Runt-CBFb FRET,Runt-SMMHC FRET,VIM-2 inhibitor
O=C(NCCN1CCOCC1)c1cc2c(=O)n3ccccc3nc2n1Cc1ccccc1,5.6,-0.1,19.7,48.0,0.8
COc1ccccc1C1=NOC(CN2C(=O)c3ccccc3S2(=O)=O)C1 (stereo not drawn),6.4,-3.7,1.7,-0.9,7.7*
COc1cccc(C(=O)NNc2c3ccccc3nc3ccccc23)c1,16.0*,-5.3,x,x,-2.5
CCCCN(C)CCNC(=O)c1nn(-c2ccc(OC)cc2)c(=O)c2c1c1ccccc1n2C,2.1,-2.2,-2.7,-2.9,8.3*
Cc1nc([N+](=O)[O-])cn1CC(=O)c1ccc(Br)cc1,0.1,x,x,x,x
Cc1cnc([N+](=O)[O-])n1CCOC(=O)NC(=O)c1ccccc1Cl,-0.8,0.5,1.1,-1.2,2.6
COc1ccc(CC(=O)Nc2nncs2)cc1OC,2.5,-2.6,88.6*,82.9,-1.4
CN1CCc2c(sc3c2C(=O)NC(c2ccco2)N3)C1 (stereo not drawn),113.0*,3.0,127.3*,38.3,0.0
COc1ccc(CNC(=O)C(=O)NCC2OCCN2S(=O)(=O)c2ccc(OC)cc2)cc1 (stereo not drawn),0.2,-3.5,x,x,-1.0
Cc1ccc(-n2c(C)cc(/C=N/NC(=O)Cn3c4ccccc4c(=O)c4ccccc43)c2C)cc1,x,-4.3,105.5*,x,1.9
CCC(=O)NC1=C(Cl)C(=O)C(NC(=O)CC)=C(Cl)C1=O,x,-8.1,17.0,95.3*,-0.1
COc1cccc(CN(C)Cc2cc(=O)oc3cc(O)c(Cl)cc23)c1,76.9*,1.3,x,x,0.7
COc1ccc(S(=O)(=O)Oc2ccccc2C(=S)N2CCOCC2)cc1,-2.8,-1.1,x,x,-2.6
CCCCNC(=O)/C=C1\Sc2ccccc2NC1=O,31.8*,-3.4,1.4,2.6,-4.1
CC(C)N1CCc2c(sc(NC(=O)c3ccc(S(=O)(=O)N4CCCCC4C)cc3)c2C(N)=O)C1 (stereo not drawn),107.3*,-1.9,x,x,2.1
CC1(C)CC(=O)C(N=Nc2cccc(F)c2C#N)=C(O)C1,-2.7,-0.7,1.6,-7.6,-0.7
Cc1c(O)ccc2c(CN3CCN(Cc4ccccc4)CC3)cc(=O)oc12,54.0*,0.2,x,x,0.1
O=C(CSc1nc2[nH]ncc2c(=O)[nH]1)Nc1ccccc1F,-0.2,x,x,x,x
COCCn1c(C)cc(C(=O)CSc2nc(C)cc(C)c2C#N)c1C,8.1,-3.0,9.5,58.5*,1.1
COc1cccc(-c2nn3c(-c4ccccn4)nnc3s2)c1,4.0,-1.9,-1.5,-7.6,8.0*
Cc1ccc(CC(=O)Nc2ccccc2N2CCOCC2)cc1C,x,6.3*,-0.8,-0.4,-5.8
N#C/C(=C/c1ccncc1)c1nc2ccccc2s1,84.0*,-4.4,-16.5,-39.8,-5.3
NNC(=O)COc1ccc(-c2nccc(-c3ccc(F)cc3)n2)cc1,u,-1.3,x,x,-0.8
N#Cc1ccccc1Cn1c(=O)n(Cc2ccc(C(=O)NCc3ccco3)cc2)c(=O)c2sccc21,-1.4,7.0*,7.2,2.1,-0.5
COC(=O)C1=CN(C2CCCCC2)C=C(C(=O)OC)C1c1ccc2c(c1)OCO2,2.8,-2.0,28.3,74.9*,-4.7
SMILES,RanGTP-Impb inh,IMP-1 inh,Runt-CBFb FRET,Runt-SMMHC FRET,VIM-2 inhibitor
COc1ccc(CC(=O)Nc2nn(C)c3nc4c(C)cccc4cc23)cc1,5.7,-1.2,11.0,72.3*,-1.2
COC(=O)COc1ccc(C2Nc3c(Cl)ccc(C(=O)O)c3C3C=CCC32)cc1 (stereo not drawn),3.2,12.2*,18.9,-2.9,-2.5
CCn1c(/C=C/c2ccccc2)nc2ccccc21,3.5,-2.1,-3.6,0.7,-2.2
CCOC(=O)c1c(C)oc2c(CN3CCN(C)CC3)c(Br)c(OC)c(O)c12,x,-2.2,-1.5,-0.5,10.4*
CCN1CCCC1CNc1ncnc2c1[nH]c1ccc(Cl)cc12 (stereo not drawn),2.2,2.4,-1.3,-1.6,12.2*
C=CCN1CC(=O)N2C(c3ccccc3)c3[nH]c4ccccc4c3C[C@H]2C1=O (stereo partly drawn),3.9,-1.5,x,x,-1.3
O=C(CCn1nnnc1CN1CCOCC1)N1CCC(c2cccc(Cl)c2)C1 (stereo not drawn),-3.7,-2.0,x,x,-0.6
